Measured values from ChEMBL document CHEMBL3585335, “Isolation and Synthetic Diversification of Jadomycin 4-Amino-l-phenylalanine” (J Nat Prod, 2015).
Calls of active or inactive are those of the source.

Assays:
[1] = system: NCI-H23; test: Cytotoxicity against human NCI-H23 cells assessed as cell growth at 1 x 10^-5 M; type: functional, cell-based
Summary of the method: (§1)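 Run by the NCI Developmental Therapeutics Program (DTP) as its one-dose screen across the 60 human tumour cell line panel.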

[2] = system: Hs-578T; test: Cytotoxicity against human Hs578T cells assessed as cell growth at 1 x 10^-5 M; type: functional, cell-based; summary of the method: as §1
[3] = system: T47D; test: Cytotoxicity against human T47D cells assessed as cell growth at 1 x 10^-5 M; type: functional, cell-based
Summary of the method: (§2)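 Tested by the NCI Developmental Therapeutics Program in its one-dose screen across the 60 human tumour cell line panel.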

[4] = system: SF-539; test: Cytotoxicity against human SF539 cells assessed as cell growth at 1 x 10^-5 M; type: functional, cell-based; summary of the method: as §1
[5] = system: SK-OV-3; test: Cytotoxicity against human SKOV3 cells assessed as cell growth at 1 x 10^-5 M; type: functional, cell-based; summary of the method: as §1
[6] = system: OVCAR-8; test: Cytotoxicity against human OVCAR8 cells assessed as cell growth at 1 x 10^-5 M; type: functional, cell-based; summary of the method: as §1
[7] = system: HCC 2998; test: Cytotoxicity against human HCC2998 cells assessed as cell growth at 1 x 10^-5 M; type: functional, cell-based; summary of the method: as §1
[8] = system: Escherichia coli; test: Effect on Copper-mediated Escherichia coli pUC19 DNA cleavage at 100 uM by gel-electrophoresis analysis
[9] = system: ACHN; test: Cytotoxicity against human ACHN cells assessed as cell growth at 1 x 10^-5 M; type: functional, cell-based; summary of the method: as §1
[10] = system: NCI-H522; test: Cytotoxicity against human NCI-H522 cells assessed as cell growth at 1 x 10^-5 M; type: functional, cell-based; summary of the method: as §1
[11] = system: DU-145; test: Cytotoxicity against human DU145 cells assessed as cell growth at 1 x 10^-5 M; type: functional, cell-based; summary of the method: as §1
[12] = system: LOX IMVI; test: Cytotoxicity against human LOXIMVI cells assessed as cell growth at 1 x 10^-5 M; type: functional, cell-based; summary of the method: as §1
[13] = system: K562; test: Cytotoxicity against human K562 cells assessed as cell growth at 1 x 10^-5 M; type: functional, cell-based; summary of the method: as §1
[14] = system: SF-295; test: Cytotoxicity against human SF295 cells assessed as cell growth at 1 x 10^-5 M; type: functional, cell-based; summary of the method: as §1
[15] = system: HOP-62; test: Cytotoxicity against human HOP62 cells assessed as cell growth at 1 x 10^-5 M; type: functional, cell-based; summary of the method: as §1
[16] = system: TK-10; test: Cytotoxicity against human TK10 cells assessed as cell growth at 1 x 10^-5 M; type: functional, cell-based; summary of the method: as §2
[17] = system: HT-29; test: Cytotoxicity against human HT-29 cells assessed as cell growth at 1 x 10^-5 M; type: functional, cell-based; summary of the method: as §1
[18] = system: A549; test: Cytotoxicity against human A549 cells assessed as cell growth at 1 x 10^-5 M; type: functional, cell-based; summary of the method: as §1
[19] = system: HCT-116; test: Cytotoxicity against human HCT116 cells assessed as cell growth at 1 x 10^-5 M; type: functional, cell-based; summary of the method: as §1
[20] = system: NCI/ADR-RES; test: Cytotoxicity against human NCI-ADR-RES cells assessed as cell growth at 1 x 10^-5 M; type: functional, cell-based; summary of the method: as §1
[21] = system: SF-268; test: Cytotoxicity against human SF268 cells assessed as cell growth at 1 x 10^-5 M; type: functional, cell-based; summary of the method: as §1
[22] = system: MDA-MB-231; test: Cytotoxicity against human MDA-MB-231 cells assessed as cell growth at 1 x 10^-5 M; type: functional, cell-based; summary of the method: as §1
[23] = system: CCRF-CEM; test: Cytotoxicity against human CCRF-CEM cells assessed as cell growth at 1 x 10^-5 M; type: functional, cell-based; summary of the method: as §1
[24] = system: OVCAR-4; test: Cytotoxicity against human OVCAR4 cells assessed as cell growth at 1 x 10^-5 M; type: functional, cell-based; summary of the method: as §1
[25] = system: MOLT-4; test: Cytotoxicity against human MOLT4 cells assessed as cell growth at 1 x 10^-5 M; type: functional, cell-based; summary of the method: as §1
[26] = system: NCI-H322M; test: Cytotoxicity against human NCI-H322M cells assessed as cell growth at 1 x 10^-5 M; type: functional, cell-based; summary of the method: as §1
[27] = system: UACC-257; test: Cytotoxicity against human UACC257 cells assessed as cell growth at 1 x 10^-5 M; type: functional, cell-based; summary of the method: as §2
[28] = system: Escherichia coli; test: Effect on Copper-mediated Escherichia coli pBR322 DNA cleavage at 100 uM by gel-electrophoresis analysis
[29] = system: HCT-15; test: Cytotoxicity against human HCT15 cells assessed as cell growth at 1 x 10^-5 M; type: functional, cell-based; summary of the method: as §1
[30] = system: MCF7; test: Cytotoxicity against human MCF7 cells assessed as cell growth at 1 x 10^-5 M; type: functional, cell-based; summary of the method: as §1
[31] = system: U-251; test: Cytotoxicity against human U251 cells assessed as cell growth at 1 x 10^-5 M; type: functional, cell-based; summary of the method: as §2
[32] = system: SR; test: Cytotoxicity against human SR cells assessed as cell growth at 1 x 10^-5 M; type: functional, cell-based; summary of the method: as §1
[33] = system: MDA-MB-468; test: Cytotoxicity against human MDA-MB-468 cells assessed as cell growth at 1 x 10^-5 M; type: functional, cell-based; summary of the method: as §1
[34] = system: Malme-3M; test: Cytotoxicity against human MALME-3M cells assessed as cell growth at 1 x 10^-5 M; type: functional, cell-based; summary of the method: as §1
[35] = system: PC-3; test: Cytotoxicity against human PC3 cells assessed as cell growth at 1 x 10^-5 M; type: functional, cell-based; summary of the method: as §1
[36] = system: SK-MEL-2; test: Cytotoxicity against human SK-MEL-2 cells assessed as cell growth at 1 x 10^-5 M; type: functional, cell-based; summary of the method: as §1
[37] = system: NCI-H460; test: Cytotoxicity against human NCI-H460 cells assessed as cell growth at 1 x 10^-5 M; type: functional, cell-based; summary of the method: as §1
[38] = system: KM12; test: Cytotoxicity against human KM12 cells assessed as cell growth at 1 x 10^-5 M; type: functional, cell-based; summary of the method: as §1
[39] = system: SK-MEL-28; test: Cytotoxicity against human SK-MEL-28 cells assessed as cell growth at 1 x 10^-5 M; type: functional, cell-based; summary of the method: as §1
[40] = system: UACC-62; test: Cytotoxicity against human UACC62 cells assessed as cell growth at 1 x 10^-5 M; type: functional, cell-based; summary of the method: as §2
[41] = system: SNB-19; test: Cytotoxicity against human SNB19 cells assessed as cell growth at 1 x 10^-5 M; type: functional, cell-based; summary of the method: as §1
[42] = system: CAKI-1; test: Cytotoxicity against human Caki1 cells assessed as cell growth at 1 x 10^-5 M; type: functional, cell-based; summary of the method: as §1
[43] = system: SW-620; test: Cytotoxicity against human SW620 cells assessed as cell growth at 1 x 10^-5 M; type: functional, cell-based; summary of the method: as §2
[44] = system: COLO 205; test: Cytotoxicity against human COLO205 cells assessed as cell growth at 1 x 10^-5 M; type: functional, cell-based; summary of the method: as §1
[45] = system: BT-549; test: Cytotoxicity against human BT549 cells assessed as cell growth at 1 x 10^-5 M; type: functional, cell-based; summary of the method: as §1
[46] = system: UO-31; test: Cytotoxicity against human UO31 cells assessed as cell growth at 1 x 10^-5 M; type: functional, cell-based; summary of the method: as §2
[47] = system: OVCAR-5; test: Cytotoxicity against human OVCAR5 cells assessed as cell growth at 1 x 10^-5 M; type: functional, cell-based; summary of the method: as §1
[48] = system: HL-60(TB); test: Cytotoxicity against human HL-60(TB) cells assessed as cell growth at 1 x 10^-5 M; type: functional, cell-based
Summary of the method: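 Run by the NCI Developmental Therapeutics Program (DTP) within its 60 human tumour cell line one-dose screen.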

[49] = system: A498; test: Cytotoxicity against human A498 cells assessed as cell growth at 1 x 10^-5 M; type: functional, cell-based; summary of the method: as §1
[50] = system: OVCAR-3; test: Cytotoxicity against human OVCAR3 cells assessed as cell growth at 1 x 10^-5 M; type: functional, cell-based; summary of the method: as §1
[51] = system: NCI-H226; test: Cytotoxicity against human NCI-H226 cells assessed as cell growth at 1 x 10^-5 M; type: functional, cell-based; summary of the method: as §1
[52] = system: RXF 393; test: Cytotoxicity against human RXF393 cells assessed as cell growth at 1 x 10^-5 M; type: functional, cell-based; summary of the method: as §1
[53] = system: HOP-92; test: Cytotoxicity against human HOP92 cells assessed as cell growth at 1 x 10^-5 M; type: functional, cell-based; summary of the method: as §1
[54] = system: SNB-75; test: Cytotoxicity against human SNB75 cells assessed as cell growth at 1 x 10^-5 M; type: functional, cell-based; summary of the method: as §1
[55] = system: MDA-MB-435; test: Cytotoxicity against human MDA-MB-435 cells assessed as cell growth at 1 x 10^-5 M; type: functional, cell-based; summary of the method: as §1
[56] = system: 786-0; test: Cytotoxicity against human 786-0 cells assessed as cell growth at 1 x 10^-5 M; type: functional, cell-based; summary of the method: as §1
[57] = system: IGROV-1; test: Cytotoxicity against human IGROV1 cells assessed as cell growth at 1 x 10^-5 M; type: functional, cell-based; summary of the method: as §1
[58] = system: Escherichia coli; test: Effect on photodynamic inactivation in Escherichia coli pUC19 DNA assessed as photo-mediated DNA cleavage at 10 to 100 uM by ethidium bromide gel-electrophoresis analysis
[59] = system: M14; test: Cytotoxicity against human M14 cells assessed as cell growth at 1 x 10^-5 M; type: functional, cell-based; summary of the method: as §1
[60] = system: SK-MEL-5; test: Cytotoxicity against human SK-MEL-5 cells assessed as cell growth at 1 x 10^-5 M; type: functional, cell-based; summary of the method: as §1
[61] = system: SN12C; test: Cytotoxicity against human SN12C cells assessed as cell growth at 1 x 10^-5 M; type: functional, cell-based; summary of the method: as §1

Cc1cc(O)c2c(c1)C1OC(=O)[C@H](Cc3ccc(NC(=O)COc4ccccc4)cc3)N1C1=C2C(=O)c2cccc(O[C@H]3C[C@@H](O)[C@@H](O)[C@H](C)O3)c2C1=O (stereo partly specified)
inactive: growth inhibition (GI) [1] | growth inhibition (GI) [2] | growth inhibition (GI) [3] | growth inhibition (GI) [4] | growth inhibition (GI) [5] | growth inhibition (GI) [6] | growth inhibition (GI) [7] | Activity [8] | growth inhibition (GI) [9] | growth inhibition (GI) [10] | growth inhibition (GI) [11] | growth inhibition (GI) [12] | growth inhibition (GI) [13] | growth inhibition (GI) [14] | growth inhibition (GI) [15] | growth inhibition (GI) [16] | growth inhibition (GI) [17] | growth inhibition (GI) [18] | growth inhibition (GI) [19] | growth inhibition (GI) [20] | growth inhibition (GI) [21] | growth inhibition (GI) [22] | growth inhibition (GI) [23] | growth inhibition (GI) [24] | growth inhibition (GI) [25] | growth inhibition (GI) [26] | growth inhibition (GI) [27] | Activity [28] | growth inhibition (GI) [29] | growth inhibition (GI) [30] | growth inhibition (GI) [31] | growth inhibition (GI) [32] | growth inhibition (GI) [33] | growth inhibition (GI) [34] | growth inhibition (GI) [35] | growth inhibition (GI) [36] | growth inhibition (GI) [37] | growth inhibition (GI) [38] | growth inhibition (GI) [39] | growth inhibition (GI) [40] | growth inhibition (GI) [41] | growth inhibition (GI) [42] | growth inhibition (GI) [43] | growth inhibition (GI) [44] | growth inhibition (GI) [45] | growth inhibition (GI) [46] | growth inhibition (GI) [47] | growth inhibition (GI) [48] | growth inhibition (GI) [49] | growth inhibition (GI) [50] | growth inhibition (GI) [51] | growth inhibition (GI) [52] | growth inhibition (GI) [53] | growth inhibition (GI) [54] | growth inhibition (GI) [55] | growth inhibition (GI) [56] | growth inhibition (GI) [57] | Activity [58] | growth inhibition (GI) [59] | growth inhibition (GI) [60] | growth inhibition (GI) [61]
